Data set [1] relates to Plasmodium falciparum. The data set can be described thus: Antimalarial activity against chloroquine-resistant Plasmodium falciparum Dd2 infected in human erythrocyte assessed as growth inhibition at 5 uM by SYBR Green-1 assay. Format: functional. In short, it runs like this: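 Erythrocytic-stage P. falciparum Dd2 growth inhibition at a fixed 5 µM single concentration. Synchronized ring-stage parasites in RPMI-1640 with 0.5% AlbuMAX II, 1.0% hematocrit, 1.0% initial parasitemia. Incubated 72 h under standard culture conditions, then stained with SYBR Green I (1:5,000). Fluorescence read at ex 494 nm, em 530 nm after room-temperature storage.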

Data set [2] deals with Plasmodium falciparum. In words: Antimalarial activity against chloroquine-resistant Plasmodium falciparum Dd2 infected in human erythrocyte assessed as growth inhibition by SYBR Green-1 assay. It is filed as functional, organism-based. In short, it runs like this: (§1)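 Dose-response EC50 against Dd2 and 3D7. Synchronized ring-stage parasites in RPMI-1640 with 0.5% AlbuMAX II, 1.0% hematocrit, 1.0% initial parasitemia. Triplicate 12-point 2-fold serial dilutions, incubated 72 h under standard culture conditions. Read-out by SYBR Green I (1:5,000) fluorescence, ex 494/em 530 nm. EC50 by non-linear regression after background subtraction and normalization.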

Data set [3] deals with Plasmodium falciparum. The data set can be described thus: Antimalarial activity against chloroquine-sensitive Plasmodium falciparum 3D7 infected in human erythrocyte assessed as growth inhibition by SYBR Green-1 assay. It is filed as functional, organism-based. In short, it runs like this: as §1
Data set [4] deals with HepG2. The data set can be described thus: Cytotoxicity against human HepG2A16 cells after 48 hrs by MTT assay. Format: cell-based. To be noted: HepG2A16, 48 h. In short, it runs like this:
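HepG2 A16 cells seeded at 1 × 10^4 cells/well, adhered overnight. Exposed to seven ten-fold dilutions (100 µM–1 nM); drug-free medium as negative control. Medium with compound renewed at 24 h, total 48 h. MTT (5 mg/mL stock in PBS) added for 3 h, then supernatant removed and acidified isopropanol added for read-out.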
(Formazan colour is commonly taken as a measure of viable cells.)

The nature of data set [5]: Selectivity index, ratio of EC50 for human HepG2A16 cells to EC50 for chloroquine-resistant Plasmodium falciparum Dd2 infected in human erythrocyte. It is filed as toxicity. As to conditions: read-out: Ratio EC50. Put shortly: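 Selectivity index computed as HepG2 A16 MTT EC50 (48 h exposure) divided by P. falciparum Dd2 EC50 (72 h SYBR Green I assay).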
Data set [6] is described as follows: Selectivity index, ratio of EC50 for human HepG2A16 cells to EC50 for chloroquine-sensitive Plasmodium falciparum 3D7 infected in human erythrocyte. To be noted: read-out: Ratio EC50. Format: toxicity. In short, it runs like this:
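Selectivity index computed as HepG2 A16 MTT EC50 (48 h exposure) divided by P. falciparum 3D7 EC50 (72 h SYBR Green I assay).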

Data set [7] relates to Plasmodium falciparum. In words: Antimalarial activity against chloroquine-sensitive Plasmodium falciparum 3D7. It is filed as functional, organism-based.
In data set [8] the test system is HepG2. In words: Cytotoxicity against human HepG2A16 cells. Format: cell-based. In short, it runs like this:
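HepG2 A16 cells seeded at 1 × 10^4 cells/well and left to adhere overnight. Exposed to 7 ten-fold dilutions (100 µM–1 nM), drug-free medium as negative control. Medium with compound renewed at 24 h, total 48 h exposure. Viability by MTT (5 mg/mL stock in PBS, 3 h), formazan dissolved in acidified isopropanol; EC50 reported.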

The record followed here is ChEMBL document CHEMBL3616431, “Exploring the 3-piperidin-4-yl-1H-indole scaffold as a novel antimalarial chemotype” (Eur J Med Chem, 2015).

One may read the inhibition as the drop in the measured response relative to a control, in per cent. On to `COc1cc(Cl)c(CN2CCC(c3c[nH]c4ccccc34)CC2)c(Cl)c1OC`, for which the inhibition at 5 µM in data set [1] is under 10%.

As to `O=C(c1cccnc1)N1CCC(C(=O)N2CCC(c3c[nH]c4ccccc34)CC2)CC1`, the inhibition at 5 µM in data set [1] came out at 30%.

Usually EC50 stands for the concentration at which the effect is half-maximal. As to `C[C@H]1[C@H](OC(=O)CCC(=O)O)O[C@@H]2O[C@@]3(C)CC[C@H]4[C@H](C)CC[C@@H]1[C@@]24OO3` [ARTESUNATE], the EC50 came out at 1.76 nM in data set [2] and 1.97 nM in data set [3].

For the molecule `c1ccc(CN2CCC(c3c[nH]c4ccccc34)CC2)cc1`, the inhibition at 5 µM in data set [1] was found to be 15%.

For `O=C(c1ccc(F)cc1)N1CCC(c2c[nH]c3ccccc23)CC1`, the inhibition at 5 µM in data set [1] is under 10%.

With `Fc1ccc(CN2CCC(c3c[nH]c4ccccc34)CC2)cc1`, in data set [1], the inhibition at 5 µM stood at 14%.

Take `O=C(c1ccccc1)N1CCC(C(=O)N2CCC(c3c[nH]c4ccccc34)CC2)CC1`: the inhibition at 5 µM in data set [1] was under 10%.

`O=C(c1ccncc1)N1CCC(c2c[nH]c3ccccc23)CC1`: the inhibition at 5 µM in data set [1] amounted to 14%.

With `O=C(c1cccs1)N1CCC(c2c[nH]c3ccccc23)CC1`, in data set [1], the inhibition at 5 µM was under 10%.

Regarding `CCN(CC)Cc1cc(Nc2ccnc3cc(Cl)ccc23)ccc1O` [AMODIAQUINE], the EC50 in data set [2] came to 12.3 nM; in data set [3], 5.85 nM.

In the case of `Cc1c(CN2CCC(c3c[nH]c4ccccc34)CC2)c(=O)n(-c2ccccc2)n1C`, the inhibition at 5 µM in data set [1] was under 10%.

Consider `O=C(c1ccc(F)cc1)N1CCC(C(=O)N2CCC(c3c[nH]c4ccccc34)CC2)CC1`, for which the inhibition at 5 µM in data set [1] was under 10%.

In the case of `Oc1cccc2ccc(CN3CCC(c4c[nH]c5ccccc45)CC3)nc12`, in data set [1], the inhibition at 5 µM is under 10%.

`O=C1C(O)=C([C@H]2CC[C@H](c3ccc(Cl)cc3)CC2)C(=O)c2ccccc21` [ATOVAQUONE]: the EC50 in data set [2] was 0.19 nM; in data set [3], 0.35 nM.

On to `COc1cc(OC)cc(C(=O)N2CCC(C(=O)N3CCC(c4c[nH]c5ccccc45)CC3)CC2)c1`, for which the inhibition at 5 µM in data set [1] was 10%.

As to `c1ccc2c(C3CCN(Cc4ccc(CN5CCOCC5)cc4)CC3)c[nH]c2c1`, the inhibition at 5 µM in data set [1] was 66%.

For `O=C(c1cccnc1)N1CCC(c2c[nH]c3ccccc23)CC1`, the inhibition at 5 µM in data set [1] was 100%. Further, the concentration for a half-maximal effect (EC50) in data set [2] was 2950 nM; in data set [3], 3800 nM; in data set [4] it was 12.8 µM. In addition, the selectivity ratio in data set [5] was determined as 4.33; in data set [6], 3.37.

Consider `Cc1ccccc1CN1CCC(c2c[nH]c3ccccc23)CC1`, for which the inhibition at 5 µM in data set [1] stood at 11%.

As for `c1ccc2c(C3CCN(Cc4ccc(CN5CCC(c6c[nH]c7ccccc67)CC5)cc4)CC3)c[nH]c2c1`, in data set [1], the inhibition at 5 µM came to 100%. Besides, the EC50 was determined as 210 nM in data set [2], 80 nM in data set [3] and 0.46 µM in data set [4]. The results for the selectivity ratio in data set [5] and in data set [6] were 2.19 and 5.75, respectively.

Regarding `FC(F)(F)c1ccc(CN2CCC(c3c[nH]c4ccccc34)CC2)cc1`, the inhibition at 5 µM in data set [1] was under 10%.

`O=C(c1ccccn1)N1CCC(c2c[nH]c3ccccc23)CC1`: the inhibition at 5 µM in data set [1] is under 10%.

`COc1cc(O)cc(OC)c1CN1CCC(c2c[nH]c3ccccc23)CC1`: the inhibition at 5 µM in data set [1] is under 10%.

On to `c1ccc2c(C3CCN(Cc4ccncc4)CC3)c[nH]c2c1`, for which, in data set [1], the inhibition at 5 µM was under 10%.

As to `Clc1ccc2nccc(N3CCC(c4c[nH]c5ccccc45)CC3)c2c1`, the inhibition at 5 µM in data set [1] was found to be 32%. For the same molecule, the figures for the EC50 in data set [2], in data set [3] and in data set [4] were 5010 nM, 6300 nM and 4.24 µM, respectively. The selectivity ratio came out at 0.85 in data set [5] and 0.67 in data set [6].

`CC(=O)N1CCC(c2c[nH]c3ccccc23)CC1`: the inhibition at 5 µM in data set [1] was under 10%.

On to `c1ccc2c(C3CCN(Cc4csc5ccccc45)CC3)c[nH]c2c1`, for which the inhibition at 5 µM in data set [1] was determined as 16%.

As for `c1ccc2c(C3CCN(CC4CCCCC4)CC3)c[nH]c2c1`, in data set [1], the inhibition at 5 µM was under 10%.

Consider `O=C(c1cccs1)N1CCC(C(=O)N2CCC(c3c[nH]c4ccccc34)CC2)CC1`, for which the inhibition at 5 µM in data set [1] was under 10%.

Take `O=C(c1ccc(C(=O)N2CCC(c3c[nH]c4ccccc34)CC2)cc1)N1CCC(c2c[nH]c3ccccc23)CC1`: the inhibition at 5 µM in data set [1] worked out at 80%.

For `O=C(c1ccccc1)N1CCC(c2c[nH]c3ccccc23)CC1`, in data set [1], the inhibition at 5 µM was under 10%.

As to `COc1ccc(OC)c(C(=O)N2CCC(c3c[nH]c4ccccc34)CC2)c1`, the inhibition at 5 µM in data set [1] was under 10%.

For the molecule `c1ccc2c(C3CCN(Cc4ccc(CN5CCCCC5)cc4)CC3)c[nH]c2c1`, in data set [1], the inhibition at 5 µM is 100%. Besides, the EC50 in data set [2] came to 2910 nM; in data set [3], 1350 nM.

Take `O=C(c1cnccn1)N1CCC(c2c[nH]c3ccccc23)CC1`: the inhibition at 5 µM in data set [1] was under 10%.

With `CC(=O)N1CCC(C(=O)N2CCC(c3c[nH]c4ccccc34)CC2)CC1`, the inhibition at 5 µM in data set [1] amounted to 10%.

Take `c1ccc2c(C3CCN(CC4CCNCC4)CC3)c[nH]c2c1`: the inhibition at 5 µM in data set [1] is under 10%.

On to `O=Cc1ccc(CN2CCC(c3c[nH]c4ccccc34)CC2)cc1`, for which, in data set [1], the inhibition at 5 µM was 20%.

Regarding `OCCOc1cccc(CN2CCC(c3c[nH]c4ccccc34)CC2)c1`, the inhibition at 5 µM in data set [1] is under 10%.

Turning to `c1csc(CN2CCC(c3c[nH]c4ccccc34)CC2)c1`, in data set [1], the inhibition at 5 µM is under 10%.

As for `Clc1ccc2nccc(N3CCC(CN4CCC(c5c[nH]c6ccccc56)CC4)CC3)c2c1`, the inhibition at 5 µM in data set [1] worked out at 100%. The EC50 was 940 nM in data set [2]; 240 nM in data set [3]; 3.86 µM in data set [4]; 34 nM in data set [7]; over 10 µM in data set [8]. Further, the selectivity ratio in data set [5] stood at 4.1; in data set [6] it was 16.1.

On to `CC(=O)n1cc(CN2CCC(c3c[nH]c4ccccc34)CC2)c2ccccc21`, for which the inhibition at 5 µM in data set [1] was 70%.

Consider `c1ccc2c(C3CCNCC3)c[nH]c2c1`, for which the inhibition at 5 µM in data set [1] is under 10%.

In the case of `CCN(CC)CCCC(C)Nc1ccnc2cc(Cl)ccc12` (stereo unspecified) [CHLOROQUINE], the 50% effective concentration (EC50) in data set [2] is 285 nM; in data set [3] it was 23 nM.

As to `CC(C)=CCC[C@H](C)CCN1CCC(c2c[nH]c3ccccc23)CC1`, the inhibition at 5 µM in data set [1] was found to be 17%.
